Activity calls are given as the source filed them. The calls are words filed in the database; no cut-off is given here.

Broadly, the Ki is the equilibrium dissociation constant of an inhibitor or competing ligand from its target.

Test [1] concerns Rattus norvegicus. Kind of test: Evaluated for number of rats ovulating in an in vivo anti-ovulatory assay at dose (500 microg); 8/8. It counts as functional, organism-based.
The subject of test [2] is Rattus norvegicus. The test is described as follows: Evaluated for number of rats ovulating in an in vivo anti-ovulatory assay at dose(1000 microg); 7/8. It counts as functional, organism-based.
Test [3] relates to Rattus norvegicus. The test is described as follows: Evaluated for number of rats ovulating in an in vivo anti-ovulatory assay at dose (250 microg); 0/6. It counts as functional, organism-based.
Test [4] concerns Rattus norvegicus. Kind of test: Evaluated for number of rats ovulating in an in vivo anti-ovulatory assay at dose (100 microg); 2/9. It counts as functional, organism-based.
Test [5] relates to Rattus norvegicus. Kind of test: Evaluated for number of rats ovulating in an in vivo anti-ovulatory assay at dose (500 microg); 4/8. It counts as functional, organism-based.
Test [6] has as its system Rattus norvegicus. Kind of test: Evaluated for number of rats ovulating in an in vivo anti-ovulatory assay at dose (250 microg); 5/9. It counts as functional, organism-based.
For test [7], the system named is Rattus norvegicus. The test is described as follows: Evaluated for number of rats ovulating in an in vivo anti-ovulatory assay at dose (25 microg); 5/6. It counts as functional, organism-based.
Test [8] relates to Rattus norvegicus. Kind of test: Evaluated for number of rats ovulating in an in vivo anti-ovulatory assay at dose (100 microg); 6/11. It counts as functional, organism-based.
For test [9], the system named is Rattus norvegicus. The test is described as follows: Evaluated for number of rats ovulating in an in vivo anti-ovulatory assay at dose (10 microg); 10/10. It counts as functional, organism-based.
The subject of test [10] is Rattus norvegicus. Kind of test: Evaluated for number of rats ovulating in an in vivo anti-ovulatory assay at dose (25 microg); 0/6. Format: functional, organism-based.
The test system of test [11] is Rattus norvegicus. The test is described as follows: Evaluated for number of rats ovulating in an in vivo anti-ovulatory assay at dose (500 microg); 7/8. Format: functional, organism-based.
Test [12] deals with Rattus norvegicus. Kind of test: Evaluated for number of rats ovulating in an in vivo anti-ovulatory assay at dose(50 microg); 1/4. It counts as functional, organism-based.
The test system of test [13] is Rattus norvegicus. The test is described as follows: Evaluated for number of rats ovulating in an in vivo anti-ovulatory assay at dose(100 microg); 0/5. It counts as functional, organism-based.
The test system of test [14] is Rattus norvegicus. Kind of test: Evaluated for number of rats ovulating in an in vivo anti-ovulatory assay at dose(50 microg); 0/6. Format: functional, organism-based.
Test [15] deals with Rattus norvegicus. Kind of test: Evaluated for number of rats ovulating in an in vivo anti-ovulatory assay at dose(25 microg); 3/4. Format: functional, organism-based.
Test [16] deals with T1, Gonadotropin-releasing hormone receptor (Rattus norvegicus, UniProt P30969).
T1 sequence (P30969 whole entry): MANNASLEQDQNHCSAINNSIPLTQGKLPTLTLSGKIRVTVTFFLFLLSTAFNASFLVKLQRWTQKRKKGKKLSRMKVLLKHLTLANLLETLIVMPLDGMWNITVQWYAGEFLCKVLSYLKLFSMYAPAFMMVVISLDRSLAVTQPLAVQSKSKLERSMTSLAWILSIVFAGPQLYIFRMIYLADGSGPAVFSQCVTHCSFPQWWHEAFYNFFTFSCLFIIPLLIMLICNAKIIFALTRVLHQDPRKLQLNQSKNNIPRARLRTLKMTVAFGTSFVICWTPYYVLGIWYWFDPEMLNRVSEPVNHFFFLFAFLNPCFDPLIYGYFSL
Kind of test: Competitive radioligand binding assay for rat Gonadotropin-releasing hormone receptor cells stably transfected in human HEK293. An outline of the steps:
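Membranes from HEK-293 cells stably expressing rat GnRH receptor (5% sucrose homogenate; nuclei removed at 3000g, membranes pelleted at 20000g, 4 °C), 7 µg protein in 10 mM Hepes pH 7.5, 150 mM NaCl, 0.1% BSA. Competitor at varying concentrations vs des-Gly10-[125I-Tyr5,DAla6,NMeLeu7,Pro9-NHEt]GnRH (~100 000 cpm), 90 min; PEI-coated GF/C filtration, PBS wash, γ counting. Ki by nonlinear least-squares fit; ≥3 independent experiments, mean ± SEM.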

Test [17] relates to Rattus norvegicus. The test is described as follows: Evaluated for number of rats ovulating in an in vivo anti-ovulatory assay at dose (1000 microg); 3/8. It counts as functional, organism-based.

Take `CC(=O)N[C@H]1CCC(=O)N[C@@H](C(=O)N[C@@H](CO)C(=O)N[C@@H](Cc2ccc(O)cc2)C(=O)N[C@H](CCCN=C(N)N)C(=O)N[C@H](CC(C)C)C(=O)N[C@@H](CCCN=C(N)N)C(=O)N2CCC[C@H]2C(=O)N[C@H](C)C(N)=O)CCCCNC(=O)[C@@H](Cc2ccc(Cl)cc2)NC1=O`: in [1], the outcome was inactive.

For `CC(=O)N[C@H]1CC(=O)N[C@H](C(=O)N[C@@H](CO)C(=O)N[C@@H](Cc2ccc(O)cc2)C(=O)N[C@H](Cc2ccc3ccccc3c2)C(=O)N[C@H](CC(C)C)C(=O)N[C@@H](CCCN=C(N)N)C(=O)N2CCC[C@H]2C(=O)N[C@H](C)C(N)=O)CNC(=O)[C@@H](Cc2ccc(Cl)cc2)NC1=O`, in [2], the result was inactive.

Take `CC(=O)N[C@H]1CC(=O)N[C@@H](C)C(=O)N[C@@H](C(=O)N[C@@H](CO)C(=O)N[C@@H](Cc2ccc(O)cc2)C(=O)N[C@H](Cc2ccc3ccccc3c2)C(=O)N[C@H](CC(C)C)C(=O)N[C@@H](CCCN=C(N)N)C(=O)N2CCC[C@H]2C(=O)N[C@H](C)C(N)=O)CCCNC(=O)[C@@H](Cc2ccc(Cl)cc2)NC1=O`: the result in test [3] was Active. Besides, the Activity result in test [4] was “Weak activity”.

On to `CC(=O)N[C@H]1CC(=O)N[C@H](C)C(=O)N[C@@H](C(=O)N[C@@H](CO)C(=O)N[C@@H](Cc2ccc(O)cc2)C(=O)N[C@H](Cc2ccc3ccccc3c2)C(=O)N[C@H](CC(C)C)C(=O)N[C@@H](CCCN=C(N)N)C(=O)N2CCC[C@H]2C(=O)N[C@H](C)C(N)=O)CCCNC(=O)[C@@H](Cc2ccc(Cl)cc2)NC1=O`, for which the Activity entry in test [5] and in test [6] was “Weak activity” each time.

`CC(=O)N[C@H]1CC(=O)NCCCC(=O)N[C@@H](C(=O)N[C@@H](CO)C(=O)N[C@@H](Cc2ccc(O)cc2)C(=O)N[C@H](Cc2ccc3ccccc3c2)C(=O)N[C@H](CC(C)C)C(=O)N[C@@H](CCCN=C(N)N)C(=O)N2CCC[C@H]2C(=O)N[C@H](C)C(N)=O)CNC(=O)[C@@H](Cc2ccc(Cl)cc2)NC1=O`: in test [7], the outcome was inactive. Moreover, the Activity entry in test [8] was “Weak activity”.

Regarding `CC(=O)N[C@H]1CC(=O)NCC(=O)N[C@@H](C(=O)N[C@@H](CO)C(=O)N[C@@H](Cc2ccc(O)cc2)C(=O)N[C@H](Cc2ccc3ccccc3c2)C(=O)N[C@H](CC(C)C)C(=O)N[C@@H](CCCN=C(N)N)C(=O)N2CCC[C@H]2C(=O)N[C@H](C)C(N)=O)CCCNC(=O)[C@@H](Cc2ccc(Cl)cc2)NC1=O`, in [9], the result was inactive. Further, the result in test [10] was Active.

Turning to `CC(=O)N[C@H]1CC(=O)N[C@@H](C)C(=O)N[C@@H](C(=O)N[C@@H](CO)C(=O)N[C@@H](Cc2ccc(O)cc2)C(=O)N[C@H](CCCN=C(N)N)C(=O)N[C@H](CC(C)C)C(=O)N[C@@H](CCCN=C(N)N)C(=O)N2CCC[C@H]2C(=O)N[C@H](C)C(N)=O)CCCNC(=O)[C@@H](Cc2ccc(Cl)cc2)NC1=O`, the result in test [11] was inactive.

Consider `CC(=O)N[C@H]1CCC(=O)N[C@@H](C(=O)N[C@@H](CO)C(=O)N[C@@H](Cc2ccc(O)cc2)C(=O)N[C@H](Cc2ccc3ccccc3c2)C(=O)N[C@H](CC(C)C)C(=O)N[C@@H](CCCN=C(N)N)C(=O)N2CCC[C@H]2C(=O)N[C@H](C)C(N)=O)CCCCNC(=O)[C@@H](Cc2ccc(Cl)cc2)NC1=O`, for which the result in test [12] and in test [13] was Active.

On to `CC(=O)N[C@H]1CC(=O)NCCC(=O)N[C@@H](C(=O)N[C@@H](CO)C(=O)N[C@@H](Cc2ccc(O)cc2)C(=O)N[C@H](Cc2ccc3ccccc3c2)C(=O)N[C@H](CC(C)C)C(=O)N[C@@H](CCCN=C(N)N)C(=O)N2CCC[C@H]2C(=O)N[C@H](C)C(N)=O)CNC(=O)[C@@H](Cc2ccc(Cl)cc2)NC1=O`, for which the result in test [14] was Active. Also, the outcome in test [15] was inactive.

In turn, `CC(=O)NC1CCCNC(=O)CCNC(=O)C[C@@H](C(=O)N[C@@H](CO)C(=O)N[C@@H](Cc2ccc(O)cc2)C(=O)N[C@H](Cc2ccc3ccccc3c2)C(=O)N[C@H](CC(C)C)C(=O)NC(CCCN=C(N)N)C(=O)N2CCC[C@H]2C(=O)N[C@H](C)C(N)=O)NC(=O)[C@@H](Cc2ccc(Cl)cc2)NC1=O` (stereo in doubt) gave a Ki in test [16] of 2.2 nM. For the same compound, the Activity result in [17] was “Weak activity”.
